Measurements: ChEMBL document CHEMBL3102806, “1,2,4-Triazole/oxime hybrids as new strategy for nitric oxide donors: Synthesis, anti-inflammatory, ulceroginicity and antiproliferative activities” (Eur J Med Chem, 2014)

Experiments:
Rattus norvegicus [1] = experiment: Antiinflammatory activity in albino rat assessed as inhibition of carrageenan-induced paw edema at 0.28 mmol/kg, po administered 30 mins prior to carrageenan-challenge measured after 1 hr relative to control; format: functional
In short: (§1)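 Male albino rats in groups of four were fasted 24 h with water allowed. Dosing was oral at 0.28 mmol/kg, suspended in 0.5% w/v CMC; controls got CMC alone. After 30 min, 0.1 ml of 1% carrageenan in saline went subplantar into the right hind paw and saline into the left. Paw thickness was read by caliper before and at 1–5 h. % inhibition = [(VR−VL)control−(VR−VL)treated]/(VR−VL)control ×100. Mean ± SEM, n = 4, one-way ANOVA vs control.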

Rattus norvegicus [2] = experiment: Antiinflammatory activity in albino rat assessed as inhibition of carrageenan-induced paw edema at 0.28 mmol/kg, po administered 30 mins prior to carrageenan-challenge measured after 2 hrs relative to control; format: functional; in short: as §1
Rattus norvegicus [3] = experiment: Antiinflammatory activity in albino rat assessed as inhibition of carrageenan-induced paw edema at 0.28 mmol/kg, po administered 30 mins prior to carrageenan-challenge measured after 3 hrs relative to control; format: functional; in short: as §1
Rattus norvegicus [4] = experiment: Antiinflammatory activity in albino rat assessed as inhibition of carrageenan-induced paw edema at 0.28 mmol/kg, po administered 30 mins prior to carrageenan-challenge measured after 4 hrs relative to control; format: functional; in short: as §1
Rattus norvegicus [5] = experiment: Antiinflammatory activity in albino rat assessed as inhibition of carrageenan-induced paw edema at 0.28 mmol/kg, po administered 30 mins prior to carrageenan-challenge measured after 5 hrs relative to control; format: functional; in short: as §1
Rattus norvegicus [6] = experiment: Ulcerogenic activity in albino rat carrageenan-induced paw edema model assessed as ulcer index at 0.28 mmol/kg, po (reference value: 0.60 +/- 0.05); format: toxicity, organism-based; conditions: in vivo
In short: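 Rats given the compound orally at 0.28 mmol/kg, suspended in 0.5% aqueous CMC; vehicle-only control, n = 4 per group. Gastric ulcers graded by area: I (<1 mm²), II (1–3 mm²), III (>3 mm²). Ulcer index = 1×(level I count) + 2×(level II) + 3×(level III). Mean ± SEM, one-way ANOVA versus control.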

Rattus norvegicus [7] = experiment: Gastrointestinal toxicity in albino rat carrageenan-induced paw edema model assessed as decrease in thickness of gastric mucosa with marked loss of mucosal membrane at areas of ulceration at 0.28 mmol/kg, po by hematoxylin and eosin staining-based light microscopic analysis; format: organism-based; conditions: in vivo
In short: (§2)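 Rats were dosed orally at 0.28 mmol/kg, suspended in 0.5% aqueous CMC; vehicle-only animals served as controls. After ulcer scoring, stomach sections were stained with haematoxylin and eosin: acid-alcohol differentiation, then 1% eosin for 10 min. Sections were dehydrated, cleared in xylene, mounted and examined by light microscopy.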

Rattus norvegicus [8] = experiment: Gastrointestinal toxicity in albino rat carrageenan-induced paw edema model assessed as loss of morphology of glandular structures at 0.28 mmol/kg, po by hematoxylin and eosin staining-based light microscopic analysis; format: organism-based; conditions: in vivo; in short: as §2
[9] = Induction of nitric oxide release in phosphate buffer at 10^-4 M at pH 7.4 after 1 hr by Griess colorimetric method in presence of N-acetylcysteine; format: physicochemical; conditions: pH 7.4, 1 h, 100 µM
In short: (§3)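 Final drug concentration 10^-4 M, added from DMF into 1:1 50 mM phosphate buffer (pH 7.4)/MeOH containing 5 × 10^-4 M N-acetylcysteine, at 37 °C. Nitrite read with Griess reagent after 10 min at room temperature, absorbance at 546 nm. Calibration with sodium nitrite standards (10–80 nmol/ml). Reported as mol NO per mol, n = 4 reaction mixtures.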

[10] = Induction of nitric oxide release in phosphate buffer at 10^-4 M at pH 7.4 after 2 hrs by Griess colorimetric method in presence of N-acetylcysteine; format: physicochemical; conditions: pH 7.4, 2 h, 100 µM; in short: as §3
[11] = Induction of nitric oxide release in phosphate buffer at 10^-4 M at pH 7.4 after 3 hrs by Griess colorimetric method in presence of N-acetylcysteine; format: physicochemical; conditions: pH 7.4, 3 h, 100 µM; in short: as §3
[12] = Induction of nitric oxide release in phosphate buffer at 10^-4 M at pH 7.4 after 4 hrs by Griess colorimetric method in presence of N-acetylcysteine; format: physicochemical; conditions: pH 7.4, 4 h, 100 µM; in short: as §3
[13] = Induction of nitric oxide release in phosphate buffer at 10^-4 M at pH 7.4 after 5 hrs by Griess colorimetric method in presence of N-acetylcysteine; format: physicochemical; conditions: pH 7.4, 5 h, 100 µM; in short: as §3
[14] = Induction of nitric oxide release in phosphate buffer at 10^-4 M at pH 7.4 after 6 hrs by Griess colorimetric method in presence of N-acetylcysteine; format: physicochemical; conditions: pH 7.4, 6 h, 100 µM; in short: as §3
[15] = Induction of nitric oxide release in HCl buffer at 10^-4 M at pH 1 after 1 hr by Griess colorimetric method in presence of N-acetylcysteine; format: physicochemical; conditions: pH 1, 1 h, 100 µM
In short: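 Same Griess nitrite procedure at 10^-4 M final drug with N-acetylcysteine at 37 °C, but with 0.1 N HCl (pH 1) in place of the pH 7.4 phosphate buffer. Absorbance at 546 nm against a sodium nitrite calibration curve.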

Rattus norvegicus [16] = experiment: Gastrointestinal toxicity in albino rat carrageenan-induced paw edema model assessed as capillary vasodilatation of lamina propria associated with accumulation of edema fluid at 0.28 mmol/kg, po by hematoxylin and eosin staining-based light microscopic analysis; format: organism-based; conditions: in vivo; in short: as §2
Rattus norvegicus [17] = experiment: Gastrointestinal toxicity in albino rat carrageenan-induced paw edema model assessed as acute inflammatory cell infiltrating its whole thickness at 0.28 mmol/kg, po by hematoxylin and eosin staining-based light microscopic analysis; format: organism-based; conditions: in vivo; in short: as §2
Rattus norvegicus [18] = experiment: Gastrointestinal toxicity in albino rat carrageenan-induced paw edema model assessed as severe atrophic gastritis and gland atrophy at 0.28 mmol/kg, po by hematoxylin and eosin staining-based light microscopic analysis; format: organism-based; conditions: in vivo; in short: as §2
Rattus norvegicus [19] = experiment: Gastrointestinal toxicity in albino rat carrageenan-induced paw edema model assessed as appearance of ulcer at 0.28 mmol/kg, po by hematoxylin and eosin staining-based light microscopic analysis; format: organism-based; conditions: in vivo; in short: as §2
Rattus norvegicus [20] = experiment: Gastrointestinal toxicity in albino rat carrageenan-induced paw edema model assessed as destruction of surface epithelium and epithelial lining of gastric pits at 0.28 mmol/kg, po by hematoxylin and eosin staining-based light microscopic analysis; format: organism-based, Stomach; conditions: in vivo; in short: as §2
Rattus norvegicus [21] = experiment: Gastrointestinal toxicity in albino rat carrageenan-induced paw edema model assessed as apoptotic glandular epithelial cells at 0.28 mmol/kg, po by hematoxylin and eosin staining-based light microscopic analysis; format: organism-based, Epithelial cell; conditions: in vivo; in short: as §2

SMILES | inhibition in vivo at 280 µmol/kg (Rattus norvegicus [1]) | inhibition in vivo at 280 µmol/kg (Rattus norvegicus [2]) | inhibition in vivo at 280 µmol/kg (Rattus norvegicus [3]) | inhibition in vivo at 280 µmol/kg (Rattus norvegicus [4]) | inhibition in vivo at 280 µmol/kg (Rattus norvegicus [5]) | UI (Rattus norvegicus [6]) | Activity (Rattus norvegicus [7]) | Activity [9] | Activity [10] | Activity [11] | Activity [12] | Activity [13] | Activity [14] | Activity [15] | Activity (Rattus norvegicus [16]) | Activity (Rattus norvegicus [17]) | Activity (Rattus norvegicus [18]) | further results
C=CCn1c(SCC(=O)Nc2ccc(C(C)=O)cc2)nnc1-c1ccc(OC)c(OC)c1 | 56% | 57% | 58% | 70% | 64% | 2.45 | Toxic | – | – | – | – | – | – | – | – | – | – | Activity (Rattus norvegicus [8]): Toxic
C=CCn1c(SCC(=O)Nc2ccc(/C(C)=N/O)cc2)nnc1-c1ccc(OC)c(OC)c1 | 53% | 56% | 70% | 79% | 79% | 0.25 | – | 0.13 mol/mol | 0.16 mol/mol | 0.32 mol/mol | 0.35 mol/mol | 0.27 mol/mol | 0.26 mol/mol | Not Active | Non-toxic | Non-toxic | Non-toxic | Activity (Rattus norvegicus [19]): Non-toxic
C=CCn1c(SCC(=O)Nc2ccc(/C(C)=N/O)cc2)nnc1-c1cc(OC)c(OC)c(OC)c1 | 49% | 53% | 62% | 72% | 64% | 0.75 | – | 0.11 mol/mol | 0.15 mol/mol | 0.19 mol/mol | 0.24 mol/mol | 0.18 mol/mol | 0.16 mol/mol | Not Active | – | – | – | –
COc1ccc2c(c1)c(CC(=O)O)c(C)n2C(=O)c1ccc(Cl)cc1 [INDOMETHACIN] | 51% | 67% | 74% | 83% | 87% | 63.34 | Toxic | – | – | – | – | – | – | – | Toxic | Toxic | Toxic | Activity (Rattus norvegicus [20]): Toxic; Activity (Rattus norvegicus [21]): Toxic
